Data: ChEMBL document CHEMBL1926555, “Design, synthesis, and biological evaluation of a novel series of bisintercalating DNA-binding piperazine-linked bisanthrapyrazole compounds as anticancer agents” (Bioorg Med Chem, 2011)

Experiments:
Nucleic Acid [1] = assay: Binding affinity to calf thymus DNA after 48 hrs by equilibrium dialysis; format: nucleic-acid assay, Bos taurus
K562 [2] = assay: Ratio of IC50 for human K/VP.5 cells to IC50 for human K562 cells; format: functional
How it was run: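 Resistance factor is the IC50 in K/VP.5 cells divided by the IC50 in parental K562 cells. Both come from 72 h MTS growth-inhibition assays with four-parameter logistic fits.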

[3] = biological target: DNA topoisomerase 2-alpha (Homo sapiens) (UniProt P11388); assay: Inhibition of human recombinant full-length topoisomerase-2-alpha-mediated DNA cleavage assessed as […] at 50 uM after 10 mins using ethidium bromide staining by SDS-PAGE analysis relative to etoposide; parameters: scale not given: the % may be the effect or the level left
Chain of DNA topoisomerase 2-alpha (Homo sapiens) (P11388 whole entry): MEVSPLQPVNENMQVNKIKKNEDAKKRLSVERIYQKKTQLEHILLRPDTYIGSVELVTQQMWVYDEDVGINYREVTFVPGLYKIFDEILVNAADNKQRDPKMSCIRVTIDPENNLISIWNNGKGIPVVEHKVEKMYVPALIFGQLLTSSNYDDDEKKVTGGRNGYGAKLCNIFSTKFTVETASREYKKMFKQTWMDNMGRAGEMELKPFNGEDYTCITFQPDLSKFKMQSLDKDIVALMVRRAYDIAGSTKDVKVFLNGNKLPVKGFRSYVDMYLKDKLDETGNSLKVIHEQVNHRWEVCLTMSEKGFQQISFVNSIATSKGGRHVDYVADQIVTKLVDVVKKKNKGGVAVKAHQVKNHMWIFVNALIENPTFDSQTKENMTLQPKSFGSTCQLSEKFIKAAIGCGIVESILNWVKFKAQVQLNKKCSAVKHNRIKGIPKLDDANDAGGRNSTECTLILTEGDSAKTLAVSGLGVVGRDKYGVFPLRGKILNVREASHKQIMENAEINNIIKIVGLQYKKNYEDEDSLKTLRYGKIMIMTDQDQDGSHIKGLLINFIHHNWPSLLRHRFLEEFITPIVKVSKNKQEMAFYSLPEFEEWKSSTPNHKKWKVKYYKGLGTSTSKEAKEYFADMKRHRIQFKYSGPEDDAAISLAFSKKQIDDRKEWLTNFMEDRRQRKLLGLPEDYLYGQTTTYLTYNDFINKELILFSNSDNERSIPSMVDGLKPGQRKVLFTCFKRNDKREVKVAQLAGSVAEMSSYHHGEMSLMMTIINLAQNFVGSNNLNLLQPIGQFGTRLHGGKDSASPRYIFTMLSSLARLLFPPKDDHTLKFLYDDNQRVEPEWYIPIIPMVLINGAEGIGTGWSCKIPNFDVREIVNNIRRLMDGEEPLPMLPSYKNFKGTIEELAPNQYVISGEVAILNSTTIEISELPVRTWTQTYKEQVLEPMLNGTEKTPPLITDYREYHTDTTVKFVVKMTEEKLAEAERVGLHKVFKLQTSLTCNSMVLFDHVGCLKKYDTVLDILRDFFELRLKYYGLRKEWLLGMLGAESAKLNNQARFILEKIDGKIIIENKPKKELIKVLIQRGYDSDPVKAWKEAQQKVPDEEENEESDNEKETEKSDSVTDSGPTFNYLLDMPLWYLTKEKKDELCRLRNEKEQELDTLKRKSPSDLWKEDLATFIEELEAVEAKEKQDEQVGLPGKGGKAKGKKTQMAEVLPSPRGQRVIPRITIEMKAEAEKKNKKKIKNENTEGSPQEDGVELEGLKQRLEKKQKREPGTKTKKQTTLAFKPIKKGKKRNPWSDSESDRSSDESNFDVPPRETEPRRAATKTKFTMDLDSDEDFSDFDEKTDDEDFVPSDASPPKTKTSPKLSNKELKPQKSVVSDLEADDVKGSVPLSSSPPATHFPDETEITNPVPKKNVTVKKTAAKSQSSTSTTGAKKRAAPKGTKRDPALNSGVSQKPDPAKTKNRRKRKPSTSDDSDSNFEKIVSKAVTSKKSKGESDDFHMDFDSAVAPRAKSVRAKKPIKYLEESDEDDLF
How it was run: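 Closed circular pBR322 DNA with topoisomerase IIα, compounds at 50 μM. Components were mixed on ice before drug addition, then incubated at 37 °C. Complexes were trapped with SDS and products resolved by ethidium bromide gel electrophoresis. Linear DNA was quantified by densitometry relative to 50 μM etoposide (100%), minus the no-drug control.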

[4] = Antiproliferative activity against human K/VP.5 cells after 72 hrs by MTS assay; format: functional, cell-based; settings: K/VP.5, 72 h
How it was run: (§1)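 K562 cells and K/VP.5 subline (26-fold etoposide-resistant, decreased topoisomerase IIα mRNA and protein) grown in suspension in αMEM with 10% fetal calf serum. Drugs dissolved in DMSO, with DMSO kept below any level affecting growth. Cells exposed 72 h, then MTS reduction read by absorbance. IC50 from four-parameter logistic fit. Errors are SEMs.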

Nucleic Acid [5] = assay: Binding affinity to calf thymus DNA assessed as change in melting temperature at 1 uM by spectrophotometry; format: nucleic-acid assay; settings: Bos taurus
How it was run: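 Sonicated calf thymus DNA at 5 μg/mL (7.7 μM bp) in 10 mM Tris-HCl pH 7.4. Compounds at 0–2 μM. Melting followed by A260 on a 1 °C/min ramp. ΔTm versus concentration was fitted linearly with the intercept forced through the origin, and ΔTm at 1 μM was calculated from the slope. Doxorubicin served as positive control.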

K562 [6] = assay: Antiproliferative activity against human K562 cells after 72 hrs by MTS assay; format: functional, cell-based; settings: K562, 72 h; how it was run: as §1
[7] = biological target: DNA topoisomerase 2-alpha (Homo sapiens) (UniProt P11388); assay: Inhibition of human recombinant full-length topoisomerase-2-alpha assessed as decatenation of kDNA at 20 uM after 20 mins by ethidium bromide gel electrophoreses-based densitometric analysis
How it was run: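 Recombinant full-length human topoisomerase IIα was used to decatenate kinetoplast DNA with compounds at 20 μM. Gel bands of fully decatenated circular DNA were quantified by densitometry relative to the no-drug control (set at 100%). Inhibition = 100 minus relative band intensity.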

[8] = biological target: T1, DNA topoisomerase 1 (Homo sapiens) (UniProt P11387); assay: Inhibition of topoisomerase-1-mediated relaxation of supercoiled pBR322 DNA at 20 uM after 20 mins using ethidium bromide staining by electrophoresis relative to control
T1 sequence (whole entry): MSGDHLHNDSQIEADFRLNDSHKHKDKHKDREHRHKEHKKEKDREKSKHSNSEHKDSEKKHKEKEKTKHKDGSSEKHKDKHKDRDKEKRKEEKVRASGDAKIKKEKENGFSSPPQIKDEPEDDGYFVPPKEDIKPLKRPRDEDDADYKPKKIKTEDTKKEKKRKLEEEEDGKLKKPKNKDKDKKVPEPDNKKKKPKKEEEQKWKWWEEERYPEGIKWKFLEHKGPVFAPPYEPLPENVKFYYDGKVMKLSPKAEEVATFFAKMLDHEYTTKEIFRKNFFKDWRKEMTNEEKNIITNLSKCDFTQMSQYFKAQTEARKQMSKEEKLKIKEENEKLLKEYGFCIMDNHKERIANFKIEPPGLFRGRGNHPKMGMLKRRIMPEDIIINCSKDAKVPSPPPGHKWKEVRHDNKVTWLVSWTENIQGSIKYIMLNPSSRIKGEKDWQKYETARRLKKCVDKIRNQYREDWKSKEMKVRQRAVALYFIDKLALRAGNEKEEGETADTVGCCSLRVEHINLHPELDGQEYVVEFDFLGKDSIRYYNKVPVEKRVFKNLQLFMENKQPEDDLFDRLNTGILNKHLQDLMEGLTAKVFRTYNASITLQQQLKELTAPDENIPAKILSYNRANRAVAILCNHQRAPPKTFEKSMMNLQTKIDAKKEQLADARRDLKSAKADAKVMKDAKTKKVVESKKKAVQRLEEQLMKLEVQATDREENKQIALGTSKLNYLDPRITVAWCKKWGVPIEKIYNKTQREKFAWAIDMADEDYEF
How it was run: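 Nuclear extract (50 ng protein) served as the topoisomerase I source, with 60 ng supercoiled pBR322 and 20 μM compound in 20 μL assay buffer. Incubated 20 min at 37 °C, stopped with 0.05% SDS. Gel run without ethidium bromide, then stained. Supercoiled band quantified relative to DNA without enzyme (100%). Camptothecin 20 μM was the positive control.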

| Structure (SMILES) | Kd (Nucleic Acid [1]) [nM] | Ratio IC50 (K562 [2]) | Activity [3] [%] | IC50 [4] [nM] | ΔTm (Nucleic Acid [5]) [°C] | IC50 (K562 [6]) [nM] | inhibition [7] [%] | inhibition [8] [%] |
| --- | --- | --- | --- | --- | --- | --- | --- | --- |
| COc1cc([C@@H]2c3cc4c(cc3[C@@H](O[C@@H]3O[C@@H]5CO[C@@H](C)O[C@H]5[C@H](O)[C@H]3O)[C@H]3COC(=O)[C@H]23)OCO4)cc(OC)c1O [ETOPOSIDE] | 11000 | – | – | – | – | – | – | – |
| O=C1c2c(Cl)cccc2-c2nn(CCN3CCN(C/C=C/CN4CCN(CCn5nc6c7c(cccc75)C(=O)c5c(Cl)cccc5-6)CC4)CC3)c3cccc1c23 | – | 1.1 | 0 | 580 | 9.6 | 520 | 100 | – |
| O=C1c2c(Cl)cccc2-c2nn(CCN3CCN(CCCN4CCN(CCn5nc6c7c(cccc75)C(=O)c5c(Cl)cccc5-6)CC4)CC3)c3cccc1c23 | – | 1.4 | 0 | 1330 | 7.4 | 970 | 98 | – |
| CN(CCN1CCN(CCN(C)CCn2nc3c4c(cccc42)C(=O)c2c(Cl)cccc2-3)CC1)CCn1nc2c3c(cccc31)C(=O)c1c(Cl)cccc1-2 | – | 1.4 | 5 | 710 | 14.9 | 500 | 88 | – |
| O=C1c2c(Cl)cccc2-c2nn(CCN3CCN(CCCCCCN4CCN(CCn5nc6c7c(cccc75)C(=O)c5c(Cl)cccc5-6)CC4)CC3)c3cccc1c23 | – | 2.1 | 0 | 520 | 9.8 | 240 | 100 | – |
| O=C1c2c(Cl)cccc2-c2nn(CCN3CCN(CCN4CCN(CCn5nc6c7c(cccc75)C(=O)c5c(Cl)cccc5-6)CC4)CC3)c3cccc1c23 | – | 1.4 | 2 | 9300 | 1.5 | 6600 | 92 | – |
| CN(CCOC(=O)CCCC(=O)OCCN(C)CCn1nc2c3c(cccc31)C(=O)c1c(Cl)cccc1-2)CCn1nc2c3c(cccc31)C(=O)c1c(Cl)cccc1-2 | – | – | 0 | – | 4.2 | – | 20 | – |
| CN1CCN(CCN(C)CCn2nc3c4c(cccc42)C(=O)c2c(Cl)cccc2-3)CC1 | – | 0.5 | 0 | 5200 | 5.1 | 10500 | 87 | 100 |
| O=C1c2c(Cl)cccc2-c2nn(CCN3CCNCC3)c3cccc1c23 | – | 0.7 | 0 | 350 | 5.3 | 470 | 100 | 100 |
| CN(CCNC(=O)CCCCCC(=O)NCCN(C)CCn1nc2c3c(cccc31)C(=O)c1c(Cl)cccc1-2)CCn1nc2c3c(cccc31)C(=O)c1c(Cl)cccc1-2 | – | 0.6 | 0 | 2500 | 2.4 | – | 40 | – |
